Source: ChEMBL document CHEMBL1255444, “In vitro antibacterial activities of JNJ-Q2, a new broad-spectrum fluoroquinolone” (Antimicrob Agents Chemother, 2010)
Converted amounts (≈) assume the structure as drawn.

How the values were obtained:
Format in all cases: functional
[1] = tested on: Streptococcus pneumoniae; assay: Antibacterial activity against Streptococcus pneumoniae ATCC 49619 by broth microdilution method
In short: (§1)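 MICs by CLSI M07-A7 broth microdilution in cation-adjusted Mueller-Hinton medium. For S. pneumoniae the medium was supplemented with 5% lysed horse blood. CLSI quality control strains were run alongside as appropriate.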

[2] = tested on: Haemophilus influenzae; assay: Antibacterial activity against Haemophilus influenzae by broth microdilution method; in short: as §1
[3] = tested on: Moraxella catarrhalis; assay: Antibacterial activity against Moraxella catarrhalis by broth microdilution method; in short: as §1
[4] = tested on: Escherichia coli; assay: Antibacterial activity against ciprofloxacin-resistant Escherichia coli by broth microdilution method
In short: (§2)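 CLSI M07-A7 broth microdilution MIC. Medium was cation-adjusted Mueller-Hinton broth. For S. pneumoniae it was Mueller-Hinton supplemented with 5% lysed horse blood. CLSI quality-control strains were included as appropriate.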

[5] = tested on: Serratia marcescens; assay: Antibacterial activity against Serratia marcescens by broth microdilution method; in short: as §1
[6] = tested on: Proteus mirabilis; assay: Antibacterial activity against Proteus mirabilis by broth microdilution method; in short: as §1
[7] = tested on: Citrobacter freundii; assay: Antibacterial activity against Citrobacter freundii by broth microdilution method; in short: as §1
[8] = tested on: Streptococcus pneumoniae; assay: Antibacterial activity against ciprofloxacin-resistant Streptococcus pneumoniae by broth microdilution method; in short: as §2
[9] = tested on: Staphylococcus epidermidis; assay: Antibacterial activity against methicillin-susceptible Staphylococcus epidermidis by broth microdilution method
[10] = tested on: Staphylococcus epidermidis; assay: Antibacterial activity against methicillin-resistant Staphylococcus epidermidis by broth microdilution method
[11] = tested on: Staphylococcus epidermidis; assay: Antibacterial activity against methicillin-, ciprofloxacin-resistant Staphylococcus epidermidis by broth microdilution method
[12] = tested on: Enterobacter cloacae; assay: Antibacterial activity against Enterobacter cloacae by broth microdilution method
[13] = tested on: Klebsiella aerogenes; assay: Antibacterial activity against Enterobacter aerogenes by broth microdilution method; in short: as §1
[14] = tested on: Klebsiella pneumoniae; assay: Antibacterial activity against Klebsiella pneumoniae by broth microdilution method; in short: as §1
[15] = tested on: Providencia stuartii; assay: Antibacterial activity against Providencia stuartii by broth microdilution method; in short: as §1
[16] = tested on: Pseudomonas aeruginosa; assay: Antibacterial activity against Pseudomonas aeruginosa ATCC 27853 by broth microdilution method; in short: as §1
[17] = tested on: Staphylococcus aureus; assay: Antibacterial activity against Staphylococcus aureus […] by broth microdilution method; in short: as §2
[18] = tested on: Staphylococcus aureus; assay: Antibacterial activity against methicillin-susceptible Staphylococcus aureus by broth microdilution method
[19] = tested on: Staphylococcus aureus; assay: Antibacterial activity against methicillin-resistant Staphylococcus aureus by broth microdilution method; in short: as §2
[20] = tested on: Staphylococcus aureus; assay: Antibacterial activity against methicillin-, ciprofloxacin-resistant Staphylococcus aureus by broth microdilution method; in short: as §2
[21] = tested on: Enterococcus faecalis; assay: Antibacterial activity against Enterococcus faecalis ATCC 29212 by broth microdilution method; in short: as §1
[22] = tested on: Enterococcus faecium; assay: Antibacterial activity against Enterococcus faecium by broth microdilution method; in short: as §1

CO/N=C1\CN(c2nc3c(cc2F)c(=O)c(C(=O)O)cn3C2CC2)CC1CN (configuration not stated) [GEMIFLOXACIN]
MIC50 [1]: 0.03 µg/mL (≈ 0.077 µM) | MIC90 [1]: 0.5 µg/mL (≈ 1.28 µM) | MIC50 [2]: ≤ 0.004 µg/mL | MIC90 [2]: 0.008 µg/mL (≈ 0.0205 µM) | MIC [3]: ≤ 0.015 µg/mL | MIC50 [3]: ≤ 0.015 µg/mL | MIC90 [3]: ≤ 0.015 µg/mL | MIC50 [4]: 32 µg/mL (≈ 82.2 µM) | MIC90 [4]: 64 µg/mL (≈ 164 µM) | MIC50 [5]: 0.25 µg/mL (≈ 0.642 µM) | MIC90 [5]: 0.5 µg/mL (≈ 1.28 µM) | MIC50 [6]: 0.12 µg/mL (≈ 0.308 µM) | MIC90 [6]: 0.25 µg/mL (≈ 0.642 µM) | MIC50 [7]: 1 µg/mL (≈ 2.57 µM) | MIC90 [7]: > 4 µg/mL

C[C@H]1COc2c(N3CCN(C)CC3)c(F)cc3c(=O)c(C(=O)O)cn1c23.C[C@H]1COc2c(N3CCN(C)CC3)c(F)cc3c(=O)c(C(=O)O)cn1c23.O [LEVOFLOXACIN]
MIC50 [8]: 16 µg/mL | MIC90 [8]: 64 µg/mL | MIC [9]: 0.12 µg/mL | MIC50 [9]: 0.12 µg/mL | MIC90 [9]: 0.25 µg/mL | MIC50 [10]: 8 µg/mL | MIC90 [10]: 16 µg/mL | MIC50 [11]: 16 µg/mL | MIC90 [11]: 16 µg/mL | MIC50 [4]: 16 µg/mL | MIC90 [4]: 64 µg/mL | MIC50 [12]: 0.06 µg/mL | MIC90 [12]: 0.12 µg/mL | MIC50 [13]: 0.06 µg/mL | MIC90 [13]: 0.06 µg/mL | MIC50 [14]: 0.06 µg/mL | MIC90 [14]: 0.12 µg/mL | MIC50 [15]: 16 µg/mL | MIC90 [15]: 64 µg/mL | MIC [16]: 0.5 µg/mL | MIC50 [16]: 0.5 µg/mL | MIC90 [16]: 2 µg/mL

CC1(C)S[C@@H]2[C@H](NC(=O)Cc3ccccc3)C(=O)N2[C@H]1C(=O)O [PENICILLIN G]
MIC50 [1]: 0.06 µg/mL (≈ 0.179 µM) | MIC90 [1]: 2 µg/mL (≈ 5.98 µM)

CN[C@H](CC(C)C)C(=O)N[C@H]1C(=O)N[C@@H](CC(N)=O)C(=O)N[C@H]2C(=O)N[C@H]3C(=O)N[C@H](C(=O)N[C@H](C(=O)O)c4cc(O)cc(O)c4-c4cc3ccc4O)[C@H](O)c3ccc(c(Cl)c3)Oc3cc2cc(c3O[C@@H]2O[C@H](CO)[C@@H](O)[C@H](O)[C@H]2O[C@H]2C[C@](C)(N)[C@H](O)[C@H](C)O2)Oc2ccc(cc2Cl)[C@H]1O [VANCOMYCIN]
MIC50 [17]: 1 µg/mL (≈ 0.69 µM) | MIC90 [17]: 1 µg/mL (≈ 0.69 µM) | MIC50 [18]: 1 µg/mL (≈ 0.69 µM) | MIC90 [18]: 2 µg/mL (≈ 1.38 µM) | MIC50 [19]: 1 µg/mL (≈ 0.69 µM) | MIC90 [19]: 1 µg/mL (≈ 0.69 µM) | MIC50 [20]: 1 µg/mL (≈ 0.69 µM) | MIC90 [20]: 1 µg/mL (≈ 0.69 µM) | MIC50 [9]: 2 µg/mL (≈ 1.38 µM) | MIC90 [9]: 2 µg/mL (≈ 1.38 µM) | MIC50 [10]: 2 µg/mL (≈ 1.38 µM) | MIC90 [10]: 2 µg/mL (≈ 1.38 µM) | MIC50 [11]: 2 µg/mL (≈ 1.38 µM) | MIC90 [11]: 2 µg/mL (≈ 1.38 µM) | MIC50 [21]: 2 µg/mL (≈ 1.38 µM) | MIC90 [21]: > 16 µg/mL | MIC50 [22]: > 16 µg/mL | MIC90 [22]: > 16 µg/mL
